Compound activity (PubChem)
An excerpt weighted towards active compounds, which were near 4.8% of everything screened.
FLuc inhib CS: Photinus pyralis luciferase inhibition counter-screen; inhibition, % at 10 µM; ATPLite firefly luciferase biochemical luminescence, 10 min; 200,000 compounds, 1.5% hits; P08659;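 active = inhibition above about 50% when tested at 10 µM, limit read from the data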
Target sequence (P08659 whole entry, looked up): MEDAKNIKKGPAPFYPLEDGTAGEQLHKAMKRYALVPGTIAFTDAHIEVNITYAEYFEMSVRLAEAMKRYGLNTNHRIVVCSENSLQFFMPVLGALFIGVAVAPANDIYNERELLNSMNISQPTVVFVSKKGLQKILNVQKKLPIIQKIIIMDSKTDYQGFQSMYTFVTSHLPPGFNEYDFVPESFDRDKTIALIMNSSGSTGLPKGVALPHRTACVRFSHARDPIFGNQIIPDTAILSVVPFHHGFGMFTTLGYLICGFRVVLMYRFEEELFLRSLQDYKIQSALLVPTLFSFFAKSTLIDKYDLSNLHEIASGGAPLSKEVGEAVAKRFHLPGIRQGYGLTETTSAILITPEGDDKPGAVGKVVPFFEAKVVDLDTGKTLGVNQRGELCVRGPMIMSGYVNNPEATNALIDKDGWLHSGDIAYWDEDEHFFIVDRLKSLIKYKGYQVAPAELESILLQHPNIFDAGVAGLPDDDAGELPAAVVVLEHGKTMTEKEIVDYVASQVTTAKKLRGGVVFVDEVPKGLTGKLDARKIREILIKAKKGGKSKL
APP 5UTR inh: APP translation inhibition. SH-SY5Y APP 5'UTR-luciferase reporter, luminescence. inhibition, % at 2 µM. 190,000 compounds, 0.82% hits. AID 1285;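 active = inhibition above a set limit, derived from the sample mean plus 3 SD, cut at about 45% in these data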
FLuc stim CS: firefly luciferase counter-screen for stimulation assays; activation factor at 10 µM; ATPlite luciferase biochemical, luminescence, 10 min; 0 = ATP-free wells, 1 = DMSO control; 200,000 tested, under 10 active; P08659; AID 1027;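 active = luciferase activation factor, scaled between plate controls, of at least 2 with compound at 10 µM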
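Assay system – cell-free luciferase reagent · Medium – PBS-based ATP solution · Dosing – test compounds dosed from 2 mM stocks in 100% DMSO · Timing – 10 min, room temperature · Technique – light output (luminescence) · Measure – luminescence gain marking luciferase activators · Controls – No-ATP low control, compound-free enzyme-plus-ATP high control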
NF-kB neuron act: raises NF-kB expression in human neuronal cells. NF-kB reporter expression; active compounds read high. fold change at 12.5 µM. 190,000 compounds, 1.6% hits. AID 1239; in the data active = fold change above about 3.3
APP 5'UTR act: activates APP 5'UTR luciferase reporter. SH-SY5Y APP 5'UTR luciferase reporter, luminescence; zero percent = DMSO vehicle wells. activation, % at 2 µM. 190,000 compounds, 1% hits. AID 1276;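 active = activation above a set limit, based on mean plus 3 SD of controls, cut at about 140% in these data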
STAT1 act: activators of IFN-gamma induced STAT1 signaling. NIH 3T3 STAT1-luciferase reporter, luminescence; 100% = IFN-gamma alone, no compound. activation (% of control), % at 5.5 µM. 200,000 compounds, 2.6% hits. AID 932;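 active = activation above the screen-wide mean activation plus 3 SD, cut at about 130% in these data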;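 note: raw ratio to IFN-gamma control signal so 100% means no change and 0% no light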
STAT1 activ conf: confirmation of STAT1 signaling activators; 1,200 compounds, 97% hits; shares compounds with STAT1 act; activation (% of control), % at 5.7 µM; AID 1262; NIH 3T3 STAT1-luciferase reporter, IFN-gamma potentiation, luminescence; 100% = IFN-gamma EC80 alone, no compound;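 active = activation above a set limit carried over from the earlier primary STAT1 screen, cut at about 140% in these data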;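 note: simple ratio to median IFN-gamma plus DMSO wells so 0% means no light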
NFkB act STAT1ct: activates NF-kappaB, counter-screen to STAT1 activators. shares compounds with STAT1 act. 1,200 compounds, 43% hits. activation (% of control), % at 5.7 µM. HEK293T NF-kB luciferase reporter, TNF-alpha stimulated, luminescence; 100% = TNF-alpha with vehicle only;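 active = activation above the mean of solvent-only control wells plus 3 SD, set per campaign, cut at about 130% in these data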;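 note: TNF-alpha given at a submaximal dose yielding about 80% of full reporter signal; values are well signal over median control so 100% means no change and 0% no light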
STAT3 act 2: activates human STAT3, counter-screen to STAT1 activators. shares compounds with STAT1 act. U3A cells STAT3-luciferase reporter, IL-6, luminescence; cells lack STAT1; 100 = IL-6 alone, no compound effect. activation (% of control), % at 5.7 µM. 1,200 compounds, 46% hits. AID 1316;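 active = activation above the solvent-only control well mean plus 3 SD, set per plate batch, cut at about 110% in these data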;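 note: 0% = no luminescence and 100% = median IL-6 plus DMSO wells; higher means more STAT3 reporter activation so hits are non-selective activators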
An asterisk follows results filed as active.

Screening COc1ccc2c(c1)CCC/C2=N\NC(=O)c1ccoc1C returned FLuc inhib CS 15, APP 5UTR inh -108, FLuc stim CS 0.8, NF-kB neuron act 1.7, APP 5'UTR act 108, STAT1 act 151*, STAT1 activ conf 129*, NFkB act STAT1ct 117 and STAT3 act 2 100.
`O=[N+]([O-])c1nn(-c2ccc(Cl)cc2)n(O)c1=NCc1ccncc1` gave FLuc inhib CS -9, APP 5UTR inh 11, FLuc stim CS 1.1, NF-kB neuron act 0.97, APP 5'UTR act -11 and STAT1 act 110.
Cc1ccc(N/N=C/c2cccnc2)cc1 was read as FLuc inhib CS 10, APP 5UTR inh -45, FLuc stim CS 0.9, NF-kB neuron act 1.6, APP 5'UTR act 45 and STAT1 act 105.
CC(C)(C)C(=O)Nc1ccc(C(=O)OC2CCCCC2)cc1 was read as FLuc inhib CS -2, APP 5UTR inh -133, FLuc stim CS 1, NF-kB neuron act 3.6*, APP 5'UTR act 133, STAT1 act 162*, STAT1 activ conf 219*, NFkB act STAT1ct 145* and STAT3 act 2 133*.
Screening O=C(Nc1ccc(NC(=O)c2cccs2)cn1)c1ccccc1 returned FLuc inhib CS 17, APP 5UTR inh -136, FLuc stim CS 0.8, NF-kB neuron act 3.8*, APP 5'UTR act 136*, STAT1 act 153*, STAT1 activ conf 201*, NFkB act STAT1ct 133 and STAT3 act 2 115*.
For CCc1nc(N2CCN(C(=O)c3ccccc3)CC2)c2c3c(sc2n1)CCCC3 the results were FLuc inhib CS -6, APP 5UTR inh -1, FLuc stim CS 1.1, NF-kB neuron act 0.63, APP 5'UTR act 1 and STAT1 act 91.
O=C1CC(/C=C/c2ccc(Cl)cc2)=Nc2ccccc2N1 was read as FLuc inhib CS 48, APP 5UTR inh -122, FLuc stim CS 0.5, NF-kB neuron act 3.6*, APP 5'UTR act 122, STAT1 act 177*, STAT1 activ conf 198*, NFkB act STAT1ct 145* and STAT3 act 2 120*.
For Cc1c(NS(=O)(=O)c2ccc(Cl)c(C(=O)OC(C)C(=O)NCc3ccco3)c2)c(=O)n(-c2ccccc2)n1C (stereo not given) the results were FLuc inhib CS -2, APP 5UTR inh 3, FLuc stim CS 1, NF-kB neuron act 0.97, APP 5'UTR act -3 and STAT1 act 106.
Screening CC(=O)N1CCC(=NNC(=O)c2cccs2)CC1 returned FLuc inhib CS -8, APP 5UTR inh -117, FLuc stim CS 1.1, NF-kB neuron act 1.1, APP 5'UTR act 117, STAT1 act 160*, STAT1 activ conf 119, NFkB act STAT1ct 109 and STAT3 act 2 104.
Cc1occc1C(=O)Nc1ccc2ccccc2c1 was read as FLuc inhib CS 21, APP 5UTR inh -164, FLuc stim CS 0.8, NF-kB neuron act 9.3*, APP 5'UTR act 164*, STAT1 act 156*, STAT1 activ conf 207*, NFkB act STAT1ct 125 and STAT3 act 2 152*.
Screening Cc1ccc(/C=[N+](\[O-])c2ccc(N(C)C)cc2)c2nsnc12 returned FLuc inhib CS 72*, APP 5UTR inh 61*, FLuc stim CS 0.3, APP 5'UTR act -61, STAT1 act 162*, STAT1 activ conf 199*, NFkB act STAT1ct 137* and STAT3 act 2 107.
COc1cc(NC(=S)NCCc2ccc(S(N)(=O)=O)cc2)c(OC)cc1Cl was read as FLuc inhib CS 1, APP 5UTR inh 14, FLuc stim CS 1, NF-kB neuron act 1.4, APP 5'UTR act -14 and STAT1 act 98.
